Results published in ChEMBL document CHEMBL4513216, “Probing the Open Global Health Chemical Diversity Library for Multistage-Active Starting Points for Next-Generation Antimalarials” (ACS Infect Dis, 2020).

Assay: Toxicity liver stage against HepG2, at 10uM
Format: cell-based
Design: test concentration 10 uM, cell line HepG2-A16-CD81EGFP
Conditions: human, HepG2-A16-CD81EGFP cells; read-out: INHIBITION
Method in brief: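 Uninfected HepG2-A16-CD81EGFP cells, 3 × 10^3 per well, 1536-well, plated on prespotted compound at 10 μM final, parasite-free screening media added to match infected plates; puromycin 10 μM positive, DMSO 0.5% negative; run in parallel with 48 h PbLuc assay at 37 °C, 5% CO2; viability by CellTiter-Glo luminescence, normalized to controls.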

SMILES | cytotoxicity at 10 µM [%]
CCOC(=O)CNC(=O)NCc1cc(C)n(-c2ccc(OC)cc2)c1C | 8.27
CC(=O)Nc1cccc2c1ccn2CC(=O)NC(C)C | -7.79
COCCN1CC2(CCN(Cc3ccco3)CC2)c2ccccc21 | 18.3
CCOCC1CC2(CCN(C(=O)CC3=CCCCC3)CC2)CO1 (stereo unspecified) | -3.95
Cc1ccc(N2CCC3(CCC(=O)N3)CC2)nn1 | 0.903
CCC(=O)N1CCC2(COCc3c(C)nc(NCc4ccco4)nc32)C1 (stereo unspecified) | 1.75
CC(C)NC(=O)N1CCC2(CCCO2)C1 (stereo unspecified) | 3.14
Fc1cccc(CNCC2Cn3nncc3CO2)c1 (stereo unspecified) | 10.9
CN(Cc1cccnc1)C1CC2(CCN(C(=O)c3cnccn3)CC2)C1 | -0.733
CCN(c1ccc(C(=O)NCCCN2CCCCC2)cc1)S(=O)(=O)CC | 7.91
CN1C(=O)C(C)(C)COc2cc(NS(=O)(=O)c3ccccc3)ccc21 | -7.89
CN(C)C(=O)CC1CC2(CCN(C(=O)N(C)C)CC2)Oc2ccccc21 (stereo unspecified) | -11.5
COCCO[C@@H]1CCN(C(=O)c2ccc(C)o2)[C@@H]1Cc1cnn(C)c1 | -12.8
Cc1nc(N2CCCC2)ncc1-c1cc(O)nc(N2CCOCC2)n1 | 10.4
COc1ccc(C2=Nn3c(CCN)nnc3-c3ccccc3C2)cc1 | 4.92
c1ccc2c(N3CCOCC3)cnnc2c1 | -6.06
COc1ccccc1CNC(=O)C(C)n1cc2c(n1)c(C)nn2C (stereo unspecified) | 1.61
Cc1ccccc1CNC(=O)Cn1ncc2c1c(C)nn2C | 9.71
Cc1nn(C)c2cnn(Cc3ccc(C(=O)N4CCCCC4)o3)c12 | 11.3
CCn1nc(C)c2ncnc(N(C)C)c21 | 3.18
CO[C@H]1CN(C(=O)c2cccc(C)n2)CC[C@@]12CCCO2 | -6.6
O=C(O)[C@H]1OCC(=O)N(Cc2cccc(Cl)c2)[C@@H]1c1ccccc1 | 7.35
NC(=O)C1CN(C(=O)c2ccc(F)cc2)CCN1CCc1ccccc1 (stereo unspecified) | 2.77

SMILES | cytotoxicity at 10 µM [%]
O=C(O)c1ccccc1-c1ccc(CN2CCOCC2)cn1 | -1.1
O=C(O)c1ccccc1-c1cnc(Cn2c(=O)cc[nH]c2=O)s1 | 2.95
CN(C)C(=O)CN1CCC2(CC1)C[C@@H](O)[C@H](c1ccccc1)NC2=O | -22.4
Cc1cccc2nc(C(=O)N3CCCC[C@]4(C)NC(=O)CC[C@H]34)cn12 | -13.7
CCc1nnc(Nc2cccc(C3CCN(C(=O)CN(C)C)CC3)n2)s1 | -39.1
O=C(O)C1(Cc2cc(-c3ccccc3F)no2)CCOCC1 | -9.41
COc1ccc(CN(Cc2cn(C)nc2C)CC2CCCO2)c(OC)c1 (stereo unspecified) | -7.3
COc1ncc(C(=O)N2CCC(c3nc(C)n4ccsc34)CC2)cn1 | -17.4
CNc1ccc(CC2CCCN(C(=O)c3c(C)noc3C)C2)nn1 (stereo unspecified) | -5
Cn1cncc1CN1CC[C@](C)(O)[C@@H](Oc2cccc(F)c2)C1 | -8.49
Cn1ccnc1CC1CCCN(C(=O)Cc2ccccc2)C1 (stereo unspecified) | -4.14
COCCN1CCCC(c2nccnc2Nc2nc(C)cs2)C1 (stereo unspecified) | -7.16
Cc1ccc(C(=O)N2CCCCC2CN(C)C)cc1 (stereo unspecified) | -9.98
Cc1cc(NC(=O)N2CCN(C)CC2C)n(C(C)(C)C)n1 (stereo unspecified) | 6.3
COC(=O)C1=NN2C(=NS(=O)(=O)c3ccccc32)N1 | -8.57
CN1CCCN(C(=O)NCCNc2ncccc2C#N)CC1 | 6.75
CCc1nccn1C1CCCN(C(=O)c2ccc(C(N)=O)cn2)C1 (stereo unspecified) | 1.89
CCOc1ccc(C(=O)N(C)Cc2nccn2CC(F)(F)F)cc1 | -0.296
Cc1ccc(C(=O)N(C)Cc2csc(Br)c2)c(=O)[nH]1 | 15.3
Cc1cc(N2CCC(N(C)C(=O)c3cccs3)CC2)nc(C)n1 | 6.74
NC(=O)c1ccc(CN2CCCC(N3CCCCCC3)C2)cc1 (stereo unspecified) | -6.46
N#Cc1cccnc1N1CCC(c2nc(C(F)(F)F)c[nH]2)CC1 | 2.74
CN1CCN(S(C)(=O)=O)c2ccc(F)cc21 | -4.12

SMILES | cytotoxicity at 10 µM [%]
O=C(C[S+]([O-])Cc1ccc(Cl)cc1Cl)N1CCc2sccc2C1 (stereo unspecified) | 2.13
O=C(NCCC1CCN(CC(F)(F)F)CC1)C1COCCO1 (stereo unspecified) | 1.38
O=C(C[S+]([O-])Cc1cccc(C(F)(F)F)c1)NC1CCCC1 (stereo unspecified) | 7.72
CC(C)(C)CC(=O)NCC(=O)Nc1ccn(Cc2ccccc2)n1 | 7.08
CC(C)(O)CN1CCN(C(=O)COC2CCCCC2)CC1 | -2.77
Cc1noc(CNC(=O)C(C)(C)NC(=O)OC(C)(C)C)n1 | 13.9
Cc1cc(NCc2cccc(C#N)c2)ccc1C(=O)N(C)C | 7.06
CS(=O)(=O)CCCN(CCCO)C1CCc2ccccc21 (stereo unspecified) | -10.4
O=C(CN1CCCC(c2ccn[nH]2)C1)N1CCCc2ccccc21 (stereo unspecified) | -3.41
Cc1cc(C(=O)Nc2ccc(N3CCCC3)cn2)ccc1-n1cncn1 | 19.8
CC(C)(NS(C)(=O)=O)c1nc(-c2ccncc2)no1 | 12.9
COc1ccc(CNCC2CC2)cc1F | -22
CC(C)C(C(=O)N1CCN(c2ccncc2)CC1)n1cncn1 (stereo unspecified) | -9.35
Cc1cc(C(=O)N2CCCC2c2nnc3n2CCCCC3)no1 (stereo unspecified) | -14
CC(C)(C(=O)NCC(N)=O)c1ccccc1F | -5.33
Cc1nsc(NC(=O)NC2(CN3CCCCC3)CCCCC2)n1 | 10.6
CCN(CC)C(=O)[C@@H]1C[C@H](NC(=O)c2ccn(C(C)(C)C)c2)CN1C | -19.3
CC(C)c1cc(NCC2(N3CCOCC3)CCCCC2)ncn1 | -12.8
Cc1nonc1CN(C)Cc1c[nH]nc1-c1ccc(F)cc1F | 11.9
Cc1cccc(C(=O)N2CCCC(c3nccn3Cc3cscn3)C2)n1 (stereo unspecified) | -1.28
CCc1ccc(CN2CCOC(Cc3cccc(F)c3)C2)nc1 (stereo unspecified) | -2.33
COc1cccc(C(=O)N2CCc3c(nc(N)[nH]c3=O)C2)c1C | 1.96
O=C(c1c[nH]c(=O)[nH]c1=O)N1CCCC(c2nccn2CC2CCC2)C1 (stereo unspecified) | -3.67

SMILES | cytotoxicity at 10 µM [%]
Cc1ccccc1C(C(=O)NCCn1cccc1)N(C)C (stereo unspecified) | 7.62
CS(=O)(=O)N1CCc2[nH]cnc2C12CCN(C(=O)c1cccnc1)CC2 | 2.62
CCn1ccnc1CN(C)Cc1nc(Cc2ccccc2F)no1 | 0.686
Cc1cnc2c(C(=O)N(C)Cc3cc(C4CC4)[nH]n3)cnn2c1 | -5.71
N#Cc1cccc(N2CCC(CO)(CCCc3ccccc3)CC2)n1 | -45.7
CN(C)CCCC(=O)NC1CC(C)(C)Cc2nc(C(C)(C)C)ncc21 (stereo unspecified) | 15.2
CC(C)N1CC(n2ccnc2-c2nccn2C)CC1=O (stereo unspecified) | -0.371
CCC1CCCCN1S(=O)(=O)c1c(N)noc1C (stereo unspecified) | 9.5
O=C(O)[C@@H]1CN(Cc2ccc3nsnc3c2)C[C@H]1c1ccncc1 | 5.4
Cc1nc(CC(=O)N2CCC[C@H]2c2nc(C(C)C)no2)cs1 | -14.2
Cc1occc1C(=O)N1CCC2(CCC(=O)N(CC(N)=O)C2)CC1 | -9.32
Cc1nn(C)cc1-c1cc(C(F)F)n2nc(CCC(=O)O)nc2n1 | -5.44
CCC(CC#N)n1ccc(C(F)(F)F)n1 (stereo unspecified) | -8.38
CC(C)c1nccn1-c1cccc(C2CCCN2S(=O)(=O)N(C)C)n1 (stereo unspecified) | 4.26
Cc1nc(C)n(C2CCCN(C(=O)c3ccc4[nH]nnc4c3)C2)n1 (stereo unspecified) | -13.9
O=C(c1ccccc1N1CCOCC1)N1CCCC(n2ccnc2)C1 (stereo unspecified) | -10.7
Cc1cc(NC(=O)NCC(O)c2ccc(F)c(F)c2)n(C)n1 (stereo unspecified) | -21.1
Cc1cccnc1NC(=O)NCc1ccc(N2CCNC(=O)C2)cc1 | -8.85
COc1ccc(C)cc1CN(C)Cc1nc2c(cnn2C)c(=O)[nH]1 | -5.33
O=C(CCc1cscn1)N1CCCC(n2ccnc2)C1 (stereo unspecified) | -3.03
Cc1ccc(N2CCCC(NCC(=O)NCC3CC3)C2)nn1 (stereo unspecified) | -2.5
COc1cccc(COCC(=O)N2CCCC(c3nncn3C)C2)c1 (stereo unspecified) | -6.36
COc1ccccc1CC1CCCN(CC(N)=O)C1 (stereo unspecified) | 5.68

SMILES | cytotoxicity at 10 µM [%]
CC(C(=O)NCc1ccc(-n2cncn2)nc1)n1ccnc1 (stereo unspecified) | 0.409
CCc1nnsc1C(=O)N1CCCN(Cc2cnn(C)c2)CC1 | -2.26
CN(Cc1nc(N2CCCC2)ncc1-c1ccncc1)C(=O)C(C)(C)C | 6.58
c1cnc2[nH]nc(C3CCN(Cc4ccsc4)CC3)c2c1 | -27.3
CC(C)CN1CCCC2(CCN(c3ccccn3)C2)C1 (stereo unspecified) | -1.22
CN1CC(=O)N(c2cnn(C)c2)CC12CCN(Cc1ccccc1)C2 (stereo unspecified) | -7.24
Fc1ccc(CNCC2Cn3nncc3CO2)cc1 (stereo unspecified) | 7.31
Cc1ccc(N2CCC3(CC2)CNC(=O)CO3)nn1 | 6.07
CN(C)C(=O)CN1C(=O)CO[C@@H]2CN(c3ccccn3)C[C@H]21 | 12.3
CN1CCNC(Cc2ccc(-c3ccncc3)cc2)C1=O (stereo unspecified) | -25.8
COCCN1CCOCC12CCN(C(=O)c1ccoc1)CC2 | -84.6
CN1CC(=O)N(c2cccc(F)c2)CC12CCN(CCO)C2 (stereo unspecified) | -82.1
CN1CCc2ncc(CNc3cc(N(C)C)ncn3)n2CC1 | 0.749
Cc1nnc(N2CC[C@H]3O[C@H](C(=O)NCc4ccccn4)CC[C@H]32)s1 | -66.4
O=C(c1c[nH]cn1)N1CCC(F)(F)C2(CCN(c3cccc(F)c3)C2)C1 (stereo unspecified) | 9.58
CN(C)S(=O)(=O)N1CC[C@]2(C[C@@H](Oc3cccnc3)CO2)C1 | -76.3
COCc1n[nH]c2c1CN(C(=O)c1ccncc1)C2 | 16.6
COc1ccc(C2c3c(N)nc(SC)nc3N=C3CCCC(=O)C32)cc1 (stereo unspecified) | -18.7
Cc1cccc(CN2C[C@@H]3C[C@H](C(=O)NCc4cccnc4)[C@H](C2)O3)c1 | -5.98
